Source: ChEMBL document CHEMBL3813629, “Antistaphylococcal Prenylated Acylphoroglucinol and Xanthones from Kielmeyera variabilis” (2016)
≈ marks a conversion by molar mass, not a printed value. Calls of active or inactive are those of the source.

What was measured:
Staphylococcus aureus [1] = assay: Antibacterial activity against […] Staphylococcus aureus ATCC 25923 after 18 hrs by MTT assay; format: functional
Procedure, shortened: (§1)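 Strains grown on nutrient agar 24 h at 37 °C; inoculum 1 × 10⁶ cfu/mL in normal saline, set against 0.5 McFarland standard. Samples dissolved in DMSO, diluted in cation-adjusted Mueller-Hinton broth (Ca²⁺ 20 mg/L, Mg²⁺ 10 mg/L), starting 1024 mg/L, twofold serial broth microdilution; 37 °C, 18 h; MTT added, 20 min; MIC = lowest concentration without yellow-to-blue change.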

Staphylococcus aureus [2] = assay: Antibacterial activity against MsrA macrolide-resistant Staphylococcus aureus RN4220 after 18 hrs by MTT assay; format: functional; procedure, shortened: as §1
Staphylococcus aureus [3] = assay: Antibacterial activity against […] Staphylococcus aureus EMRSA-15 after 18 hrs by MTT assay; format: functional; procedure, shortened: as §1
Staphylococcus aureus [4] = assay: Antibacterial activity against […] Staphylococcus aureus EMRSA-16 after 18 hrs by MTT assay; format: functional; procedure, shortened: as §1
Staphylococcus aureus [5] = assay: Antibacterial activity against […] Staphylococcus aureus XU212 expressing TetK efflux pump after 18 hrs by MTT assay; format: functional; procedure, shortened: as §1
Staphylococcus aureus [6] = assay: Antibacterial activity against […] Staphylococcus aureus SA1199B over expressing NorA MDR efflux pump after 18 hrs by MTT assay; format: functional; procedure, shortened: as §1
Staphylococcus aureus [7] = assay: […] activity against […] Staphylococcus aureus SA1199B over expressing NorA MDR efflux pump assessed as growth inhibition after 24 hrs using cell cultures pre-treated with compound for 24 hrs; format: functional, organism-based
Procedure, shortened: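 MIC-plate wells from SA-1199B showing no growth sampled (10 μL) onto drug-free Mueller-Hinton agar, incubated 24 h; growth of colonies scored; bactericidal end point defined as ≥99.9% reduction versus starting inoculum. MBC plates themselves incubated 24 h at 37 °C before transfer.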

| Structure (SMILES) | MIC (Staphylococcus aureus [1]; ATCC 25923, 18 h) | MIC (Staphylococcus aureus [2]; RN4220, 18 h) | MIC (Staphylococcus aureus [3]; EMRSA-15, 18 h) | MIC (Staphylococcus aureus [4]; EMRSA-16, 18 h) | MIC (Staphylococcus aureus [5]; XU212, 18 h) | MIC (Staphylococcus aureus [6]) | growth inhibition (GI) (Staphylococcus aureus [7]) | MIC (Staphylococcus aureus [1]) | MIC (Staphylococcus aureus [2]) | MIC (Staphylococcus aureus [3]) | MIC (Staphylococcus aureus [4]) | MIC (Staphylococcus aureus [5]) |
| --- | --- | --- | --- | --- | --- | --- | --- | --- | --- | --- | --- | --- |
| CCn1cc(C(=O)O)c(=O)c2cc(F)c(N3CCNCC3)cc21 [NORFLOXACIN] | 0.5 mg/L (≈ 1.57 µM) | 0.5 mg/L (≈ 1.57 µM) | 0.5 mg/L (≈ 1.57 µM) | 128 mg/L (≈ 401 µM) | 8 mg/L (≈ 25.1 µM) | 32 mg/L (≈ 100 µM) |  |  |  |  |  |  |
| COc1cc2c(=O)c3ccccc3oc2c(O)c1O | 64 mg/L (≈ 248 µM) | 32 mg/L (≈ 124 µM) | 64 mg/L (≈ 248 µM) | 16 mg/L (≈ 62 µM) | 16 mg/L (≈ 62 µM) | 32 mg/L (≈ 124 µM) |  |  |  |  |  |  |
| COc1cc2c(=O)c3ccccc3oc2c(O)c1OC | 128 mg/L (≈ 470 µM) | > 512 mg/L | > 512 mg/L | 64 mg/L (≈ 235 µM) | 128 mg/L (≈ 470 µM) | 64 mg/L (≈ 235 µM) |  |  |  |  |  |  |
| COc1cc(OC)c2c(=O)c3cccc(O)c3oc2c1 | 128 mg/L (≈ 470 µM) | > 512 mg/L | > 512 mg/L | 64 mg/L (≈ 235 µM) | > 512 mg/L | 64 mg/L (≈ 235 µM) |  |  |  |  |  |  |
| COc1c(O)ccc2oc3ccccc3c(=O)c12 | 64 mg/L (≈ 264 µM) | 64 mg/L (≈ 264 µM) | 64 mg/L (≈ 264 µM) | 32 mg/L (≈ 132 µM) | 128 mg/L (≈ 528 µM) | 64 mg/L (≈ 264 µM) |  |  |  |  |  |  |
| COc1cc([C@@H]2Oc3c(OC)cc4c(=O)c5ccccc5oc4c3O[C@H]2CO)ccc1O | > 512 mg/L | > 512 mg/L | > 512 mg/L | > 512 mg/L | > 512 mg/L | > 512 mg/L |  |  |  |  |  |  |
| CCCCC(C(=O)OC)[C@]12C(=O)[C@](CC=C(C)C)(C[C@H](CC=C(C)C)C1(C)C)C(=O)C(C(=O)CCC)=C2O (some centres not stated) | 1 mg/L (≈ 1.89 µM) | 0.25 mg/L (≈ 0.473 µM) | 1 mg/L (≈ 1.89 µM) | 0.5 mg/L (≈ 0.946 µM) | 0.25 mg/L (≈ 0.473 µM) | 2 mg/L (≈ 3.78 µM) | Active |  |  |  |  |  |
| CC(C)[C@H](C)CC[C@@H](C)[C@H]1CC[C@H]2[C@@H]3CC=C4C[C@@H](O)CC[C@]4(C)[C@H]3CC[C@]12C |  |  |  |  |  | inactive |  | inactive | inactive | inactive | inactive | inactive |
| COc1cc2c(=O)c3ccccc3oc2cc1O | 64 mg/L (≈ 264 µM) | 64 mg/L (≈ 264 µM) | 64 mg/L (≈ 264 µM) | 32 mg/L (≈ 132 µM) | 64 mg/L (≈ 264 µM) | 64 mg/L (≈ 264 µM) |  |  |  |  |  |  |
| CC[C@H](/C=C/[C@@H](C)[C@H]1CC[C@H]2[C@@H]3CC=C4C[C@@H](O)CC[C@]4(C)[C@H]3CC[C@]12C)C(C)C |  |  |  |  |  | inactive |  | inactive | inactive | inactive | inactive | inactive |
| CC[C@H](CC[C@@H](C)[C@H]1CC[C@H]2[C@@H]3CC=C4C[C@@H](O)CC[C@]4(C)[C@H]3CC[C@]12C)C(C)C |  |  |  |  |  | inactive |  | inactive | inactive | inactive | inactive | inactive |
